Experimental data taken from ChEMBL document CHEMBL2417547 (J Med Chem, 2013).

Assays:
[1] = biological target: T1, Cytochrome P450 11B2, mitochondrial (Homo sapiens, UniProt P19099); assay: Inhibition of human CYP11B2 expressed in hamster V79MZh cells using [1,2-3H]-11-deoxycorticosterone as substrate; format: cell-based
T1 sequence (P19099 whole entry): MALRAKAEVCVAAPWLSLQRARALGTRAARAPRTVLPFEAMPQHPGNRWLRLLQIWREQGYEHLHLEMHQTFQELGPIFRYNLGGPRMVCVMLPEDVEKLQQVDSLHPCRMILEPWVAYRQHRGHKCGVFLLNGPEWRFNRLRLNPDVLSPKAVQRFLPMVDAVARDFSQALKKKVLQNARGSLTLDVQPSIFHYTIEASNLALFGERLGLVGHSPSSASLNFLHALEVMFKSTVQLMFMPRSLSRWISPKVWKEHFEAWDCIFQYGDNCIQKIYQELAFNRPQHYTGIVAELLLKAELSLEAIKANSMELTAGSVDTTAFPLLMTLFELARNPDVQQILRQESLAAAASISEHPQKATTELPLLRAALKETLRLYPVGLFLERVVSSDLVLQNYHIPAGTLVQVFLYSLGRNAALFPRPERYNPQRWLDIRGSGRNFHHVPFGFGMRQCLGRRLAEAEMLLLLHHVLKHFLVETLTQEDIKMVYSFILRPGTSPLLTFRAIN
Procedure, shortened: (§1)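 V79MZh hamster fibroblasts expressing human CYP11B1 or CYP11B2 were incubated with [1,2-3H]-11-deoxycorticosterone (100 nM) plus inhibitor at a range of concentrations. The selectivity factor is IC50(CYP11B2)/IC50(CYP11B1).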

Homo sapiens = species on record: Homo sapiens; assay: Selectivity factor, ratio of IC50 for human CYP11B2 to IC50 for human CYP11B1
Procedure, shortened: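 V79MZh hamster fibroblasts expressing human CYP11B1 or CYP11B2 were incubated with [1,2-3H]-11-deoxycorticosterone (100 nM) plus inhibitor at a range of concentrations. […] The selectivity factor is IC50(CYP11B2)/IC50(CYP11B1).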

[2] = biological target: T2, Cytochrome P450 11B1, mitochondrial (Homo sapiens, UniProt P15538); assay: Inhibition of human CYP11B1 expressed in hamster V79MZh cells using [1,2-3H]-11-deoxycorticosterone as substrate; format: cell-based; procedure, shortened: as §1
T2 sequence (P15538 whole entry): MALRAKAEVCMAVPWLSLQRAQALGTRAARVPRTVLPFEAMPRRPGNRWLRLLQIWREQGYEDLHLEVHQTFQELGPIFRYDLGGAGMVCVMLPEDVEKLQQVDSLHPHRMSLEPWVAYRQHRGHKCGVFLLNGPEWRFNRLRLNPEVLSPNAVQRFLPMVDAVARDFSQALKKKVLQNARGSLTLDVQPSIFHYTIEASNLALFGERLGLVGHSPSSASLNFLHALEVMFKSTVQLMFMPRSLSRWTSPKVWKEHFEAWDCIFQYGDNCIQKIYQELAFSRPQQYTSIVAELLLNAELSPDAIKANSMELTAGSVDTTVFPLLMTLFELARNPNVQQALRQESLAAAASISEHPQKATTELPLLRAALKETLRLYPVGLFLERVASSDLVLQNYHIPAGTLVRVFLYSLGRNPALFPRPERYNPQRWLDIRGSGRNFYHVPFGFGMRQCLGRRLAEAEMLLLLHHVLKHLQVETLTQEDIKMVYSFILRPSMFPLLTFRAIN

CYP19 (aromatase) = biological target: T3, CYP19 (aromatase) (Homo sapiens, UniProt P11511); assay: Inhibition of microsomal CYP19 in human placenta using [1beta-3H]-androstenedione as substrate at 2 uM by 3H2O method relative to control; details: placental microsomes, probe [1beta-3H]-androstenedione
T3 sequence (P11511 whole entry): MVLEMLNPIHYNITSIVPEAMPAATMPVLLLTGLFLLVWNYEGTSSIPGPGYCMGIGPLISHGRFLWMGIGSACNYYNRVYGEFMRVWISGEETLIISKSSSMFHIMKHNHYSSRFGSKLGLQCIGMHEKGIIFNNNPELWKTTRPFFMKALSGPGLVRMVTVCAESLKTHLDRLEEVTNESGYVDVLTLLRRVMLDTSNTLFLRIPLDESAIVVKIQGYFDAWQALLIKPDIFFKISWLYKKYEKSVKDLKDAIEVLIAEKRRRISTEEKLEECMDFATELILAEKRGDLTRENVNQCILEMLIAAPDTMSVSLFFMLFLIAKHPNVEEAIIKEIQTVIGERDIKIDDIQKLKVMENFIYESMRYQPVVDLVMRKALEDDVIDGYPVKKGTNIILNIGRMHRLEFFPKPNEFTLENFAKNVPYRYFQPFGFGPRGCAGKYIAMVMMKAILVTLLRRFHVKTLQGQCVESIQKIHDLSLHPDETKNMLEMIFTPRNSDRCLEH
Procedure, shortened: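 Human placental microsomes as the CYP19 source, with [1β-3H]androstenedione at 500 nM. Activity read by 3H2O release. Compound at 2 μM. Percent inhibition is the mean of at least three experiments (deviations <25%); values ≤5% are not significant.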

CYP17 = biological target: T4, CYP17 (Homo sapiens, UniProt P05093); assay: Inhibition of human CYP17 expressed in Escherichia coli co-expressing rat NADPH-P450 reductase using progesterone as substrate at 2 uM relative to control; details: probe progesterone
T4 sequence (P05093 whole entry): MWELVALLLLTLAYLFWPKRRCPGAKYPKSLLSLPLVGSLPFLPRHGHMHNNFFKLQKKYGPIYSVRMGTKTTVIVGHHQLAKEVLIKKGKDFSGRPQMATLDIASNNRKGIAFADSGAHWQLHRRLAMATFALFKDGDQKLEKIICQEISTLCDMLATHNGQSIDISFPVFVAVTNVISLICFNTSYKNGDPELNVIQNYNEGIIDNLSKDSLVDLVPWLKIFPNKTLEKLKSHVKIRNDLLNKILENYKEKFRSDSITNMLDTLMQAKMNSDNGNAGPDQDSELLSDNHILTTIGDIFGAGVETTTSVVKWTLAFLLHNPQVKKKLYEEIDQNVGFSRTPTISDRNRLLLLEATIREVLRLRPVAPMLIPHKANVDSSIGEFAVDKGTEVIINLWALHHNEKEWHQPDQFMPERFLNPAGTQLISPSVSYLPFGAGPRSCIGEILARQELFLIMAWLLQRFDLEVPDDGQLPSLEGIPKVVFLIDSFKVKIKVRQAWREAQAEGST
Procedure, shortened: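 Human CYP17 expressed in E. coli, co-expressing rat NADPH-P450 reductase. Progesterone substrate at 25 μM with NADPH cofactor. Test compound at 2 μM. Percent inhibition is the mean of at least three experiments (deviations <25%); values ≤5% are treated as not significant.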

[3] = Cytotoxicity against HEK293 cells after 24 hrs; format: cell-based; details: human, read-out: LC50
Procedure, shortened: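 HEK 293 cells seeded at 2 × 10⁵ cells per well; compounds added 24 h after seeding at 1% final DMSO. Living cell mass determined after 24 h incubation; LC₅₀ calculated. Doxorubicin positive control, rifampicin negative control. Mean of more than three repeats.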

`c1ccc(-c2ccc(Cc3ccncc3)cn2)cc1` showed an IC50 [1] of 621 nM, a Ratio IC50 (Homo sapiens) of 6.4 and an IC50 [2] of 98 nM.

Compound `CC(c1ccc(-c2ccsc2)nc1)n1ccnc1` (configuration not stated) has an IC50 [1] of 151 nM, a Ratio IC50 (Homo sapiens) of 9.1 and an IC50 [2] of 21 nM.

Compound `c1ccc(-c2ccc(C(c3ccco3)n3ccnc3)cn2)cc1` (configuration not stated) has an IC50 [1] of 74 nM, a Ratio IC50 (Homo sapiens) of 1.1 and an IC50 [2] of 69 nM.

`NC(=O)c1cncc(Cc2ccc(-c3ccccc3)nc2)c1` gave an IC50 [1] of 2920 nM, a Ratio IC50 (Homo sapiens) of 6.9 and an IC50 [2] of 427 nM.

Compound `c1ccc(-c2ccc(Cc3cncc4ccccc34)cn2)cc1` has an IC50 [1] of 23 nM, a Ratio IC50 (Homo sapiens) of 4.2 and an IC50 [2] of 6 nM.

Compound `c1ccc2c(-c3ccc(C(C4CC4)n4ccnc4)cn3)cccc2c1` (configuration not stated) has an IC50 [1] of 220 nM, a Ratio IC50 (Homo sapiens) of 1.5 and an IC50 [2] of 151 nM.

Compound `c1ccc(-c2ccc(Cn3ccnc3)cn2)cc1` has an IC50 [1] of 1420 nM, a Ratio IC50 (Homo sapiens) of 13.3 and an IC50 [2] of 107 nM.

In the case of `c1ccc(-c2ncc(Cn3ccnc3)cn2)cc1`, the IC50 [1] is reported as over 5000 nM, the Ratio IC50 (Homo sapiens) is reported as over 5 and the IC50 [2] is reported as 1120 nM.

`Oc1cncc(Cc2ccc(-c3ccccc3)nc2)c1` showed an IC50 [1] of 836 nM, a Ratio IC50 (Homo sapiens) of 16.4 and an IC50 [2] of 51 nM.

`CC(c1ccc(-c2cccc3ccccc23)nc1)n1ccnc1` (configuration not stated) gave an IC50 [1] of 273 nM, a Ratio IC50 (Homo sapiens) of 4.6 and an IC50 [2] of 60 nM.

Compound `CC(C)C(c1ccc(-c2ccccc2)nc1)n1ccnc1` (configuration not stated) has an IC50 [1] of 28 nM and a Ratio IC50 (Homo sapiens) of 2.4.

Work on `c1cn(C(c2ccc(-c3ccsc3)nc2)C2CC2)cn1` (configuration not stated) yielded an IC50 [1] of 31 nM, a Ratio IC50 (Homo sapiens) of 2.8 and an IC50 [2] of 11 nM.

For `c1ccc(-c2ccc(Cc3cccnc3)cn2)cc1`, the IC50 [1] was 322 nM, the inhibition at 2 µM (CYP19 (aromatase)) was 0% and the Ratio IC50 (Homo sapiens) was 10.1. The IC50 [2] was 32 nM and the inhibition at 2 µM (CYP17) was 4%.

Compound `COc1cncc(Cc2ccc(-c3ccccc3)nc2)c1` has an IC50 [1] of 25 nM, a Ratio IC50 (Homo sapiens) of 5.1 and an IC50 [2] of 5 nM.

`CO[C@H]1/C=C/O[C@@]2(C)Oc3c(C)c(O)c4c(O)c(c(/C=N/N5CCN(C)CC5)c(O)c4c3C2=O)NC(=O)/C(C)=C\C=C\[C@H](C)[C@H](O)[C@@H](C)[C@@H](O)[C@@H](C)[C@H](OC(C)=O)[C@@H]1C` [RIFAMPIN] gave a CC50 at 24 h [3] of over 100000 nM.

Compound `c1ccc(-c2ccc(Nc3cccnc3)cn2)cc1` has an IC50 [1] of over 5000 nM and an IC50 [2] of over 5000 nM.

Compound `c1ccc(-c2ccc(Cc3cncnc3)cn2)cc1` has an IC50 [1] of 3110 nM, a Ratio IC50 (Homo sapiens) of 12.9 and an IC50 [2] of 240 nM.

Compound `c1ccc(-c2ncc(Cn3ccnc3)c3ccccc23)cc1` has an IC50 [1] of 302 nM, a Ratio IC50 (Homo sapiens) of 3.5 and an IC50 [2] of 87 nM.

`CCC(c1ccc(-c2ccccc2)nc1)n1ccnc1` (configuration not stated) gave an IC50 [1] of 92 nM, a Ratio IC50 (Homo sapiens) of 3.4 and an IC50 [2] of 28 nM.

`c1ccc(-c2cncc(Cc3ccc(-c4ccccc4)nc3)c2)cc1` gave an IC50 [1] of 0.5 nM, a Ratio IC50 (Homo sapiens) of 0.4 and an IC50 [2] of 1.3 nM.

Compound `Cc1ccncc1Cc1ccc(-c2ccccc2)nc1` has an IC50 [1] of 19 nM, a Ratio IC50 (Homo sapiens) of 2.4 and an IC50 [2] of 8 nM.

Work on `c1ccc2c(-c3ccc(Cn4ccnc4)cn3)cccc2c1` yielded an IC50 [1] of 656 nM, a Ratio IC50 (Homo sapiens) of 9.7 and an IC50 [2] of 68 nM.

For `c1cn(Cc2ccc(-c3ccsc3)nc2)cn1`, the IC50 [1] was 1020 nM, the Ratio IC50 (Homo sapiens) was 5.6 and the IC50 [2] was 181 nM.

`COc1cccc2c1C(=O)c1c(O)c3c(c(O)c1C2=O)C[C@@](O)(C(=O)CO)C[C@@H]3O[C@H]1C[C@H](N)[C@H](O)[C@H](C)O1` [DOXORUBICIN] gave a CC50 at 24 h [3] of 4300 nM.

For `CC(C)(C(=O)c1cccnc1)c1cccnc1` [METYRAPONE], the inhibition at 2 µM (CYP17) was 3%.

For `c1ccc(-c2ccc(C(C3CC3)n3ccnc3)cn2)cc1` (configuration not stated), the IC50 [1] was 25 nM, the Ratio IC50 (Homo sapiens) was 1.2 and the IC50 [2] was 21 nM.

`c1ccc(-c2ccc(C(c3ccccc3)n3ccnc3)cn2)cc1` (configuration not stated) gave an IC50 [1] of 110 nM, a Ratio IC50 (Homo sapiens) of 0.9 and an IC50 [2] of 124 nM.

`CC(c1ccc(-c2ccccc2)nc1)n1ccnc1` (configuration not stated) gave an IC50 [1] of 200 nM, an inhibition at 2 µM (CYP19 (aromatase)) of 1% and a Ratio IC50 (Homo sapiens) of 6.1. The IC50 [2] was 33 nM and the inhibition at 2 µM (CYP17) was 13%.

With `Fc1cncc(Cc2ccc(-c3ccccc3)nc2)c1` the IC50 [1] was 419 nM, the Ratio IC50 (Homo sapiens) was 3.4 and the IC50 [2] was 125 nM.

With `c1ccc(-c2cnc(Cn3ccnc3)cn2)cc1` the IC50 [1] was 1020 nM, the Ratio IC50 (Homo sapiens) was 1.7 and the IC50 [2] was 610 nM.

`c1ccc(-c2ccc(Cn3ccnc3)nn2)cc1` showed an IC50 [1] of 4540 nM, a Ratio IC50 (Homo sapiens) of 2.7 and an IC50 [2] of 1710 nM.

For `c1ccc(-c2ccc(Oc3cccnc3)cn2)cc1`, the IC50 [1] was 1880 nM, the Ratio IC50 (Homo sapiens) was 1.9 and the IC50 [2] was 1020 nM.
